Data set [1] is described as follows: Tmax in Sprague-Dawley rat blood at 6 mg/kg, po measured upto 24 hrs by LC-MS/MS method. The class given is ADME, organism-based. The gist of the method: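 Male SD rats (180–220 g) dosed orally at 2, 6 and 20 mg/kg, handled like the mice: fasting, 5% DMSO/5% Tween 80/saline vehicle, acetonitrile extraction, LC-MS/MS of plasma. In a separate set at 6 mg/kg p.o., blood and brain were sampled together.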

Data set [2] has as its target T1, Potassium voltage-gated channel subfamily KQT member 4 (Homo sapiens) (UniProt P56696).
T1 sequence (whole entry): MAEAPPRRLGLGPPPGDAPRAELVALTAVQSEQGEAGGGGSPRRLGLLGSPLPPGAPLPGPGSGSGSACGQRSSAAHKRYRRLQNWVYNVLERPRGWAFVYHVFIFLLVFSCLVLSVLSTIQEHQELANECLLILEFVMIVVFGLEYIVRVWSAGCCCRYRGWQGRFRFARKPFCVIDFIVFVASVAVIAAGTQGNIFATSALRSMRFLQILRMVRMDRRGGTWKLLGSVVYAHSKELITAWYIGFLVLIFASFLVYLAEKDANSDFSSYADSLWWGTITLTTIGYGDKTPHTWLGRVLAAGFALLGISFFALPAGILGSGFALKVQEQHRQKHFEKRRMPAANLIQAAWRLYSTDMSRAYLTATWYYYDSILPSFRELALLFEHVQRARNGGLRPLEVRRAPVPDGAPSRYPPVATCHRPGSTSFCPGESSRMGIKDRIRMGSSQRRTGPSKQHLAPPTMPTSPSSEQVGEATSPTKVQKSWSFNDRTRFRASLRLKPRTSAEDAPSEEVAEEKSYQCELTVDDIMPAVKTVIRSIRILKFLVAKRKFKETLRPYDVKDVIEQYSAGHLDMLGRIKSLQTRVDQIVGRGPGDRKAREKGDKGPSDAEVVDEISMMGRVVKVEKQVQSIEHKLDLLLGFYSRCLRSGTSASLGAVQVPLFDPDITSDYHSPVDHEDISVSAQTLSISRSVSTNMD
The data set is described as follows: Agonist activity at human KCNQ4 channel expressed in CHO cells assessed as shift of half voltage of maximal activation at 0.1 uM by patch clamp method. The class given is cell-based. Conditions: filed as agonist. The gist of the method:
(§1)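 Whole-cell patch clamp at room temperature on CHO cells (DMEM/F12, 10% FBS) transiently co-transfected with EGFP and hKCNQ1, rKCNQ2, rKCNQ3 A278T, hKCNQ4 or hKCNQ5; KCNQ2/3 at 1:1 cDNA ratio. Pipette solution 145 mM KCl, 5 mM MgATP, pH 7.3; bath 140 mM NaCl, 5 mM KCl, pH 7.4, under perfusion. V1/2 from Boltzmann fits; I/I0 is current amplitude with versus without compound; n = 4−6.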
On the technique in general: The patch-clamp technique gives a direct electrical read-out from membranes.

The next data set deals with CYP1A2 (Homo sapiens, UniProt P05177). The data set is described as follows: Ratio of IC50 for human liver microsome CYP1A2 in absence of NADPH to IC50 for human liver microsome CYP1A2 in presence of NADPH. Conditions: liver microsomes, read-out: Ratio IC50. Background: Liver microsomes are vesicles of endoplasmic reticulum, rich in cytochrome P450 enzymes.
Sequence of CYP1A2 (P05177 whole entry): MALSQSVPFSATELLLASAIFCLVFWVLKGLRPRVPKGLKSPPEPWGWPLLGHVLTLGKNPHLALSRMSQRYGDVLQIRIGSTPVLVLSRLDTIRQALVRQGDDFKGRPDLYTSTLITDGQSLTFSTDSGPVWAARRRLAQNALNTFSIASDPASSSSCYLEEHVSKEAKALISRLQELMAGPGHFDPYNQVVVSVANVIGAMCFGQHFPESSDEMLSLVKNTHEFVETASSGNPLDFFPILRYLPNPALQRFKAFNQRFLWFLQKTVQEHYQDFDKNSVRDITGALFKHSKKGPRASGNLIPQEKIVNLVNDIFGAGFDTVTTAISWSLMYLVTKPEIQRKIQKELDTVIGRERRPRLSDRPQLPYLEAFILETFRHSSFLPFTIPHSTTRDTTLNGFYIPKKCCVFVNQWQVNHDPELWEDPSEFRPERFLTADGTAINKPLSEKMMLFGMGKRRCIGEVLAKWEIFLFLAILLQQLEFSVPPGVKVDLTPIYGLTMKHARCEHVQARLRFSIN
Data set [3] in a line: Half life in Kunming mouse brain at 5 mg/kg, po measured upto 24 hrs by LC-MS/MS method. In kind it is ADME, organism-based. The gist of the method:
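Male KM mice (18−24 g) fasted 12 h before and 2 h after dosing, given 5 mg/kg orally in 5% DMSO/5% Tween 80/90% normal saline (n = 3 per time point). Aortic blood taken at 0.25–24 h and whole brain collected. Acetonitrile extraction with internal standard, then LC−MS/MS. Bioavailability calculated against the 2 mg/kg i.v. arm.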

Data set [4] in a line: Cmax in Sprague-Dawley rat at 20 mg/kg, po measured upto 24 hrs by LC-MS/MS method. Conditions: in vivo. In kind it is ADME, organism-based. Set-up: time < 24 hrs, dose 20 mg/kg, route po. The essentials: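 Male SD rats (180−220 g) dosed orally at 2, 6 or 20 mg/kg in escalating fashion, handled as in the mouse study: 12 h fast, acetonitrile extraction of plasma, LC−MS/MS quantification. AUC0−t by trapezoidal method to the last measurable concentration.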

The nature of data set [5]: Cmax in Kunming mouse plasma at 5 mg/kg, po measured upto 24 hrs by LC-MS/MS method. The class given is ADME, organism-based. Also on record: dose 5 mg/kg, time < 24 hrs, route po. The gist of the method:
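KM male mice (18−24 g), fasted 12 h before and 2 h after dosing. HN37 given orally at 5 mg/kg in 5% DMSO/5% Tween 80/90% saline, or iv at 2 mg/kg after dilution in saline with 1% Tween 80; n = 3 per time point. Blood sampled 0.25–24 h (from 0.083 h after iv); whole brain taken after oral dosing. Plasma and brain extracted with acetonitrile, quantified by LC−MS/MS; AUC0−t by trapezoidal method.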

The nature of data set [6]: Ratio of drug concentration in Kunming mouse brain to plasma by rotarod test. On the technique in general: The rotarod test checks motor coordination on a turning rod.
A further data set has as its target CYP2C8 (Homo sapiens, UniProt P10632). Nature of the data set: Inhibition of human liver microsome CYP2C8 at 0.10 to 50 uM preincubated with NADPH for 0.5 hrs followed by substrate addition by LC-MS/MS method relative to control. In kind it is ADME. The following applies: liver microsomes, dose 0.1-50 µM.
Data set [7] addresses T2, Potassium voltage-gated channel subfamily KQT member 1 (Homo sapiens, UniProt P51787).
T2 sequence (P51787 whole entry): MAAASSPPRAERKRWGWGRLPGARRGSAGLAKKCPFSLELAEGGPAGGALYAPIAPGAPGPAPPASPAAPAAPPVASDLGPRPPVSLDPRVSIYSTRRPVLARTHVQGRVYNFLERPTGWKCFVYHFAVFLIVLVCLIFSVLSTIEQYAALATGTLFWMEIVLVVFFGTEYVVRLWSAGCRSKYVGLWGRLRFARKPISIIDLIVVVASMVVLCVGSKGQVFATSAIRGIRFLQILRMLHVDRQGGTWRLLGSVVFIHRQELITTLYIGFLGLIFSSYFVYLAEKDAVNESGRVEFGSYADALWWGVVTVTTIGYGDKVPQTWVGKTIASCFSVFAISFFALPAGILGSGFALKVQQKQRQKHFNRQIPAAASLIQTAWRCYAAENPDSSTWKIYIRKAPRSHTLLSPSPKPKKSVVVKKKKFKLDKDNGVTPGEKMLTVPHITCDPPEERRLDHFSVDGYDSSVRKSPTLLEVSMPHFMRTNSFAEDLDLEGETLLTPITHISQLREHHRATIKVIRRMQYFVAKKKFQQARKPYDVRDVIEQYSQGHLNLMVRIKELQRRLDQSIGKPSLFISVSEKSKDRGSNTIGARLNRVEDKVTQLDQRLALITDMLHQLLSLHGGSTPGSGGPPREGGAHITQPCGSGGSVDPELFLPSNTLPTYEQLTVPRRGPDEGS
Nature of the data set: Agonist activity at human KCNQ1 channel expressed in CHO cells assessed as amplitude change of outward current at 10 uM by patch clamp method. In kind it is cell-based. The gist of the method:
as §1

Usually Tmax stands for the time from dosing to the highest level. Usually half-life stands for the time needed for the level to fall by half in the phase considered. Higher therefore signals slow decline. For orientation: Cmax means the maximum level reached in the sampled fluid or tissue. In general, Kp refers to tissue or fluid exposure divided by exposure in the circulation. As usually defined, the inhibition is the share of the control response that was lost under treatment.

Sequence of CYP2C8 (P10632 whole entry): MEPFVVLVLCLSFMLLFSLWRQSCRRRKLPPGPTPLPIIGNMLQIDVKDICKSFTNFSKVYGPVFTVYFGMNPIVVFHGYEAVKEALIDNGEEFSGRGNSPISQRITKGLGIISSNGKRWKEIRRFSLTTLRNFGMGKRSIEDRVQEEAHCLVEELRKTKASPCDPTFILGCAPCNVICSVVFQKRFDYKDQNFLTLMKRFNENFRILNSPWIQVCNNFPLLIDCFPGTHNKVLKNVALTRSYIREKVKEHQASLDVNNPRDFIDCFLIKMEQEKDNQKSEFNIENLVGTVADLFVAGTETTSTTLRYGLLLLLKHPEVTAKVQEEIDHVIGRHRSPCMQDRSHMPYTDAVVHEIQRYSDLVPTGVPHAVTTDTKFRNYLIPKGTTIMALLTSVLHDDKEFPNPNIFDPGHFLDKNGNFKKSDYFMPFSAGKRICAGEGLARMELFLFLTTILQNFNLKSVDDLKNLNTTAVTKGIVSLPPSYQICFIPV

On to `C#CCN(Cc1ccc(F)cc1)c1cc(C)c(NC(=O)OC)c(C)c1`, for which the Tmax in [1] is 0.25 h. In data set [2], the Activity is -56.6 mV. Also, at CYP1A2, the IC50 shift was greater than 1.5. The half-life in data set [3] was 1.95 h. The Cmax in data set [4] stood at 323 ng/mL; in data set [5], 134 ng/mL. Also, the Kp in data set [6] amounted to 1.9. The inhibition at 0.5 h, up to 50 µM on CYP2C8 was less than 25%.
On to `CCOC(=O)Nc1ccc(NCc2ccc(F)cc2)cc1N` [EZOGABINE], for which the Activity in [7] was 1.01.
